The source of these data is the array DNA melting data of Ke et al. (doi:10.1101/2024.01.08.574731).

The nature of data set [1]: folding enthalpy; higher = less favourable; fluorescence melt of hairpins on a sequencing array, two-state fit. The conditions noted are these: sodium 0.088 M. In outline:
(§1)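 With Cy3 and quencher oligos annealed, library hairpins on a sequenced MiSeq flow cell were imaged for Cy3 fluorescence in 50 mM Na-HEPES pH 8.0, 25 mM NaCl, in 2.5 °C steps up to 60 °C. Melting temperature and folding enthalpy were derived from bootstrapped two-state fits of signals normalised to pre-quench Cy3 and to control constructs. Four replicates were combined by inverse variance, with fitted temperatures raised by 9.35 °C to match UV melts.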

Data set [2] is described as follows: melting temperature; fluorescence melt of hairpins on a sequencing array, two-state fit, raised by 9.35 °C to match UV melts. The following applies: sodium 0.088 M. In outline: as §1

For GGTAGCGCGAAAGCGACC (((..(((....)))))), the folding enthalpy in data set [1] was -13.3 kcal/mol. The Tm in data set [2] was 40 °C.
Take GATTGCGAAAGCAAAATC ((((((....)))..))): the folding enthalpy in data set [1] is -13.1 kcal/mol. Besides, the Tm in data set [2] was 35.3 °C.
On the same counts, the results for GACCCCGAAAGGGATGTC ((((((....)))..))) are -15.6 kcal/mol and 41.2 °C.
In the case of GGATGGCGAAAGCCTCC (((.(((....)))))), in data set [1], the folding enthalpy was -18.6 kcal/mol. In addition, in data set [2], the Tm is 55.6 °C.
On the same counts, the results for GTCGCCGAAAGGCGCGAC ((((((....)))..))) are -11.3 kcal/mol and 58.4 °C.
On the same counts, the results for GCTAAAGGAAACTTTGGC ((.((((....)))).)) are -30.4 kcal/mol and 41.1 °C.
For GATCTATGGTTAGATC ((((((....)))))), the folding enthalpy in data set [1] was -36 kcal/mol. The Tm in data set [2] is 41.5 °C.
The matching figures for GGTGGGGGAAACCTCGCC ((.(.((....)).).)): -30.8 kcal/mol and 45.6 °C.
On the same counts, the results for GATCTCCGAAAGGAATC (((.(((....)))))) are -14.4 kcal/mol and 33.3 °C.
On the same counts, the results for GAAGGGGGAAACCCCTTC (((((((....))))))) are -37 kcal/mol and 61.5 °C.
For GTTCTCGGAAACAAGAAC (((((.(....).))))), the folding enthalpy in data set [1] was -14.8 kcal/mol. For the same sequence, in data set [2], the Tm was found to be 33.9 °C.
The matching figures for GATCTGTATCAGATC ((((((...)))))): -34.4 kcal/mol and 48.2 °C.
For the sequence GCGCTCGAAAGAGTCCGC ((((((....)))..))), in data set [1], the folding enthalpy was -24.3 kcal/mol. In addition, in data set [2], the Tm was 42.8 °C.
The matching figures for GCTGGTCGAAAGACAAGC (((.(((....))).))): -41.4 kcal/mol and 56.2 °C.
As to GCAATCGAAAGATATGC ((((((....))).))), in data set [1], the folding enthalpy is -21.1 kcal/mol. For the same sequence, the Tm in data set [2] was 36.3 °C.
The matching figures for GATCTGGTGACAGATC ((((((....)))))): -40.8 kcal/mol and 56.4 °C.
The matching figures for GGACCCGAAAGGGCCTCC ((((((....)))..))): -14.7 kcal/mol and 57.5 °C.
On to GTGTTGGGAAACTAACGC (.(((.(....).))).), for which the folding enthalpy in data set [1] is -25.5 kcal/mol. Further, in data set [2], the Tm is 35.9 °C.
In the case of GATCAGATGACTGATC ((((((....)))))), the folding enthalpy in data set [1] was -35.3 kcal/mol. Moreover, the Tm in data set [2] is 47.8 °C.
The matching figures for GGCGGCGAAAGCCAGGCC ((((((....)))..))): -18.8 kcal/mol and 62 °C.
On to GGCGAGGCGAAAGCCGCC (((..(((....)))))), for which, in data set [1], the folding enthalpy was -17.3 kcal/mol. Further, the Tm in data set [2] is 66.9 °C.
The matching figures for GCCGACGGAAACGTCGAC (.(((((....))))).): -14.9 kcal/mol and 55.4 °C.
Consider GCACCGGGAAACCGATGC (((.(((....))).))), for which the folding enthalpy in data set [1] was -25.2 kcal/mol. In addition, in data set [2], the Tm amounted to 50.6 °C.
The matching figures for GTCGAAGGAAACTTCGAC (((((((....))))))): -48.6 kcal/mol and 62.2 °C.
On the same counts, the results for GAAGCGGGAAACCGTTTC (((.(((....))).))) are -28.2 kcal/mol and 47.1 °C.
On to GATCAACGAATTGATC ((((((....)))))), for which, in data set [1], the folding enthalpy is -25.8 kcal/mol. The Tm in data set [2] was 38.5 °C.
On to GCGACTACGAAAGTACGC (((..(((....)))))), for which the folding enthalpy in data set [1] is -25.8 kcal/mol. Also, the Tm in data set [2] was found to be 42.5 °C.
Take GGCCACTCGAAAGAGGCC (((..(((....)))))): in data set [1], the folding enthalpy is -27.7 kcal/mol. In addition, the Tm in data set [2] worked out at 52.3 °C.
On to GGCTTCGAAAGAAAGCC ((((((....))).))), for which the folding enthalpy in data set [1] was -38.1 kcal/mol. In addition, the Tm in data set [2] is 55 °C.
With GTTTCGGGAAACCGAAGC (.(((((....))))).), the folding enthalpy in data set [1] is -23.4 kcal/mol. Also, in data set [2], the Tm worked out at 47.3 °C.
The matching figures for GACTTGCCGAAAGGCGTC (((..(((....)))))): -11.6 kcal/mol and 36.4 °C.
As for GACTGGAAACAGTC (((((....))))), the folding enthalpy in data set [1] was -35.1 kcal/mol. In addition, the Tm in data set [2] worked out at 51.7 °C.
On the same counts, the results for GACACCGAAAGGTACGTC ((((((....)))..))) are -14.1 kcal/mol and 35.8 °C.
Turning to GACGCACGAAAGTGAGTC (((.(((....))).))), the folding enthalpy in data set [1] was -40 kcal/mol. Further, in data set [2], the Tm was found to be 60 °C.
The matching figures for GCTACGGGAAACCGTAGC (((((((....))))))): -38.1 kcal/mol and 68.8 °C.
On the same counts, the results for GGGACCGGAAACGGCCCC (((.(((....))).))) are -37 kcal/mol and 62.5 °C.
On the same counts, the results for GAACTCCGAAAGGACTTC (((.(((....))).))) are -19.5 kcal/mol and 29.7 °C.
As to GAACGGGGAAACCCGTCC (.(((((....))))).), in data set [1], the folding enthalpy was -11.7 kcal/mol. The Tm in data set [2] was found to be 42.5 °C.
On to GATCCCTGAGGGGATC ((((((....)))))), for which the folding enthalpy in data set [1] was -39.4 kcal/mol. For the same sequence, in data set [2], the Tm was 63 °C.
As for GTTCTTCGAAAGAAAAAC (((.(((....))).))), in data set [1], the folding enthalpy was -12.6 kcal/mol. For the same sequence, in data set [2], the Tm came to 25.4 °C.
On the same counts, the results for GGCGTTCGAAAGAAGGCC (((.(((....))).))) are -39.4 kcal/mol and 61.1 °C.
For the sequence GCTTACACGAAAGTGAGC (((..(((....)))))), the folding enthalpy in data set [1] is -16.9 kcal/mol. The Tm in data set [2] was determined as 38.8 °C.
The matching figures for GCGTTCGAAAGAAACGC ((((((....))).))): -35.3 kcal/mol and 56.1 °C.
Consider GGACTCGAAAGAGGTTCC ((((((....)))..))), for which the folding enthalpy in data set [1] is -17.6 kcal/mol. The Tm in data set [2] was 33.8 °C.
In the case of GGGTAGGGAAACCCACCC ((((.((....)).)))), the folding enthalpy in data set [1] is -29.2 kcal/mol. Further, the Tm in data set [2] turned out to be 48.3 °C.
On to GATCGAGCTTCGATC ((((((...)))))), for which, in data set [1], the folding enthalpy is -33.8 kcal/mol. Moreover, the Tm in data set [2] stood at 51.3 °C.
On to GATCACGAGAGTGATC ((((((....)))))), for which the folding enthalpy in data set [1] is -28.4 kcal/mol. Moreover, the Tm in data set [2] amounted to 67.8 °C.
With GATCGTCCGTACGATC ((((((....)))))), the folding enthalpy in data set [1] was -47.3 kcal/mol. For the same sequence, the Tm in data set [2] amounted to 54.9 °C.
For GGCTTACGAAAGTACGCC (((.(((....))).))), the folding enthalpy in data set [1] was -48 kcal/mol. Also, in data set [2], the Tm is 52.9 °C.
Consider GCCAAGCGAAAGCATCGC ((.(.((....)).).)), for which the folding enthalpy in data set [1] is -6.8 kcal/mol. In addition, the Tm in data set [2] is 31.2 °C.
The matching figures for GTTGGTACGAAAGTAAAC (((..(((....)))))): -19.1 kcal/mol and 34.6 °C.
The matching figures for GGCAGCACGAAAGTGGCC (((..(((....)))))): -22.3 kcal/mol and 51 °C.
Regarding GCTAGGGCGAAAGCCAGC (((..(((....)))))), in data set [1], the folding enthalpy is -15 kcal/mol. Besides, the Tm in data set [2] was 48 °C.
On the same counts, the results for GATCTTGTGAAGATC ((((((...)))))) are -28.9 kcal/mol and 42.4 °C.
Take GCGAGGGGAAACTCTCGC (((((.(....).))))): in data set [1], the folding enthalpy was -40.3 kcal/mol. For the same sequence, the Tm in data set [2] stood at 58 °C.
The matching figures for GCGCAGCGAAAGCCCCGC (((..((....))..))): -5.72 kcal/mol and 36.4 °C.
On the same counts, the results for GCTGTGCGAAAGCTGAGC (((..((....))..))) are -16.6 kcal/mol and 49.1 °C.
On the same counts, the results for GCTTACGAAAGTAAAGC ((((((....))).))) are -23.8 kcal/mol and 49.6 °C.
Consider GAGCACGGAAACGTACTC (((.(((....))).))), for which the folding enthalpy in data set [1] is -32.9 kcal/mol. Moreover, the Tm in data set [2] worked out at 45.4 °C.
In the case of GTAGCGAAAGCTAC (((((....))))), the folding enthalpy in data set [1] is -25.8 kcal/mol. Moreover, the Tm in data set [2] came to 68.7 °C.
The matching figures for GATCTTCACAAAGATC ((((((....)))))): -28.9 kcal/mol and 44.9 °C.
As for GATGAAGGAAACTTCACC (.(((((....))))).), the folding enthalpy in data set [1] is -13.2 kcal/mol. For the same sequence, in data set [2], the Tm worked out at 32.2 °C.
The matching figures for GTAAATGAAAATTTAC ((((((....)))))): -26.1 kcal/mol and 37.2 °C.
For GGGCGAGGAAACTCGCTC (.(((((....))))).), the folding enthalpy in data set [1] is -15.8 kcal/mol. Moreover, the Tm in data set [2] worked out at 58.1 °C.
As to GGGTTGGGAAACCAATCC ((.((((....)))).)), the folding enthalpy in data set [1] is -32.8 kcal/mol. Also, the Tm in data set [2] came out at 50.8 °C.
On the same counts, the results for GTTCGTCGAAAGACCAAC (((.(((....))).))) are -15.9 kcal/mol and 30.9 °C.
On the same counts, the results for GATCGTCGGAACGATC ((((((....)))))) are -27.3 kcal/mol and 52.7 °C.
On the same counts, the results for GTGACGGGAAACTGTCAC (((((.(....).))))) are -37.8 kcal/mol and 54.8 °C.
Consider GATCCATGTTGGATC ((((((...)))))), for which the folding enthalpy in data set [1] was -36.8 kcal/mol. The Tm in data set [2] is 52 °C.
The matching figures for GAACGTGGAAACGTGTTC ((((..(....)..)))): -14.9 kcal/mol and 37.5 °C.
For the sequence GATCCAAGCATGGATC ((((((....)))))), the folding enthalpy in data set [1] is -41.2 kcal/mol. Further, the Tm in data set [2] is 51.8 °C.
On the same counts, the results for GCACAGCGAAAGCGGAGC ((.(.((....)).).)) are -25.9 kcal/mol and 61.6 °C.
On the same counts, the results for GTATAGGGAAACCTATGC (.(((((....))))).) are -22.2 kcal/mol and 38 °C.
As for GCTAAGGCGAAAGCCAGC (((..(((....)))))), the folding enthalpy in data set [1] was -16 kcal/mol. In data set [2], the Tm was found to be 48.6 °C.
